In brackets after ≈: the same amount, converted by molar mass. Activity calls are given as the source filed them. No cut-off for these calls is given here.
Tests used:
Escherichia coli [1] = experiment: Antibacterial activity against Escherichia coli NKE96 harboring deletion mutation in acrB protein; assay type: functional
Escherichia coli [2] = experiment: Antibacterial activity against Escherichia coli NKE154 harboring vector expressing acrB deletion mutant; assay type: functional
Escherichia coli [3] = experiment: Antibacterial activity against Escherichia coli NKE155 harboring deletion mutation in acrB protein and plasmid expressing nlpE gene; assay type: functional
Escherichia coli [4] = experiment: Antibacterial activity against Escherichia coli NKE127 harboring deletion mutation in acrB and cpxAR protein; assay type: functional
Escherichia coli [5] = experiment: Antibacterial activity against Escherichia coli NKE158 harboring deletion mutation in acrB protein and vector expressing cpxAR gene; assay type: functional
Escherichia coli [6] = experiment: Antibacterial activity against Escherichia coli NKE159 harboring deletion mutation in acrB, cpxAR protein and plasmid expressing nlpE gene; assay type: functional
Escherichia coli [7] = experiment: Antibacterial activity against Escherichia coli NKE128 harboring deletion mutation in acrB and tolC protein; assay type: functional
Escherichia coli [8] = experiment: Antibacterial activity against Escherichia coli NKE160 harboring deletion mutation in acrB protein and vector expressing tolC gene; assay type: functional
Escherichia coli [9] = experiment: Antibacterial activity against Escherichia coli NKE161 harboring deletion mutation in acrB protein, vector expressing tolC gene and plasmid expressing nlpE gene; assay type: functional
Escherichia coli [10] = experiment: Antibacterial activity against Escherichia coli NKE126 harboring deletion mutation in acrB and acrD protein; assay type: functional
Escherichia coli [11] = experiment: Antibacterial activity against Escherichia coli NKE156 harboring deletion mutation in acrB protein and vector expressing acrD gene; assay type: functional
Escherichia coli [12] = experiment: Antibacterial activity against Escherichia coli NKE157 harboring deletion mutation in acrB, acrD protein and plasmid expressing nlpE gene; assay type: functional
Escherichia coli [13] = experiment: Antibacterial activity against Escherichia coli NKE1365 harboring deletion mutation in acrB and mdtABC protein; assay type: functional
Escherichia coli [14] = experiment: Antibacterial activity against Escherichia coli NKE1366 harboring deletion mutation in acrB and vector expressing mdtABC gene; assay type: functional
Escherichia coli [15] = experiment: Antibacterial activity against Escherichia coli NKE1367 harboring deletion mutation in acrB, mdtABC protein and plasmid expressing nlpE gene; assay type: functional
Escherichia coli [16] = experiment: Antibacterial activity against Escherichia coli NKE1316 harboring deletion mutation in acrB, acrD and mdtABC protein; assay type: functional
Escherichia coli [17] = experiment: Antibacterial activity against Escherichia coli NKE1369 harboring deletion mutation in acrB, acrD, mdtABC protein and plasmid expressing nlpE gene; assay type: functional
Escherichia coli [18] = experiment: Antibacterial activity against Escherichia coli NKE1359 harboring deletion mutation in acrB protein and plasmid expressing BADnlpE gene in presence of increasing concentration of arabinose; assay type: functional, organism-based
In short: (§1)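 ΔacrB host carrying empty pBAD33 or pBAD33 with nlpE under the arabinose-inducible PBAD promoter. MICs of oxacillin, cloxacillin, nafcillin, cefamandole, aztreonam, novobiocin, deoxycholate and kanamycin were measured with arabinose at several concentrations from 0 to 10,000 μM. Each MIC determination was repeated at least three times.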

Escherichia coli [19] = experiment: Antibacterial activity against Escherichia coli NKE1355 harboring deletion mutation in acrB protein and plasmid expressing BAD gene in presence of increasing concentration of arabinose; assay type: functional, organism-based; in short: as §1
Escherichia coli [20] = experiment: Antibacterial activity against Escherichia coli NKE1368 harboring deletion mutation in acrB, acrD and mdtABC genes and carrying empty pHSG398 vector

Row | SMILES | MIC (Escherichia coli [1]) [mg/L] | MIC (Escherichia coli [2]) [mg/L] | MIC (Escherichia coli [3]) [mg/L] | MIC (Escherichia coli [4]) [mg/L] | MIC (Escherichia coli [5]) [mg/L] | MIC (Escherichia coli [6]) [mg/L] | MIC (Escherichia coli [7]) [mg/L] | MIC (Escherichia coli [8]) [mg/L] | MIC (Escherichia coli [9]) [mg/L] | MIC (Escherichia coli [10]) [mg/L] | MIC (Escherichia coli [11]) [mg/L] | MIC (Escherichia coli [12]) [mg/L] | MIC (Escherichia coli [13]) [mg/L] | MIC (Escherichia coli [14]) [mg/L] | MIC (Escherichia coli [15]) [mg/L] | MIC (Escherichia coli [16]) [mg/L] | MIC (Escherichia coli [17]) [mg/L] | Activity (Escherichia coli [18]) | Activity (Escherichia coli [19]) | MIC (Escherichia coli [20]) [mg/L]
1 | Cc1onc(-c2ccccc2)c1C(=O)N[C@@H]1C(=O)N2[C@@H]1SC(C)(C)[C@@H]2C(=O)O [OXACILLIN] | 1 (≈ 2.49 µM) | 1 (≈ 2.49 µM) | 8 (≈ 19.9 µM) | 0.5 (≈ 1.25 µM) | 0.5 (≈ 1.25 µM) | 0.5 (≈ 1.25 µM) | 0.5 (≈ 1.25 µM) | 0.5 (≈ 1.25 µM) | 0.5 (≈ 1.25 µM) | 0.5 (≈ 1.25 µM) | 0.5 (≈ 1.25 µM) | 2 (≈ 4.98 µM) | 1 (≈ 2.49 µM) | 1 (≈ 2.49 µM) | 4 (≈ 9.96 µM) | 0.5 (≈ 1.25 µM) | 0.5 (≈ 1.25 µM) | inactive | Active | 0.5 (≈ 1.25 µM)
2 | NC[C@H]1O[C@H](O[C@H]2[C@H](O)[C@@H](O[C@H]3O[C@H](CO)[C@@H](O)[C@H](N)[C@H]3O)[C@H](N)C[C@@H]2N)[C@H](O)[C@@H](O)[C@@H]1O [KANAMYCIN] | 2 (≈ 4.13 µM) | 2 (≈ 4.13 µM) | 8 (≈ 16.5 µM) | 1 (≈ 2.06 µM) | 1 (≈ 2.06 µM) | 1 (≈ 2.06 µM) | 1 (≈ 2.06 µM) | 1 (≈ 2.06 µM) | 2 (≈ 4.13 µM) | 2 (≈ 4.13 µM) | 2 (≈ 4.13 µM) | 4 (≈ 8.26 µM) | 2 (≈ 4.13 µM) | 2 (≈ 4.13 µM) | 8 (≈ 16.5 µM) | 2 (≈ 4.13 µM) | 4 (≈ 8.26 µM) | inactive | Active | 2 (≈ 4.13 µM)
3 | Cc1onc(-c2ccccc2Cl)c1C(=O)N[C@@H]1C(=O)N2[C@@H]1SC(C)(C)[C@@H]2C(=O)O [CLOXACILLIN] | 1 (≈ 2.29 µM) | 1 (≈ 2.29 µM) | 16 (≈ 36.7 µM) | 1 (≈ 2.29 µM) | 1 (≈ 2.29 µM) | 1 (≈ 2.29 µM) | 0.25 (≈ 0.574 µM) | 0.25 (≈ 0.574 µM) | 0.25 (≈ 0.574 µM) | 1 (≈ 2.29 µM) | 1 (≈ 2.29 µM) | 2 (≈ 4.59 µM) | 1 (≈ 2.29 µM) | 1 (≈ 2.29 µM) | 4 (≈ 9.18 µM) | 0.5 (≈ 1.15 µM) | 0.5 (≈ 1.15 µM) | inactive | Active | 0.5 (≈ 1.15 µM)
4 | CO[C@@H]1[C@@H](OC(N)=O)[C@@H](O)[C@H](Oc2ccc3c(O)c(NC(=O)c4ccc(O)c(CC=C(C)C)c4)c(=O)oc3c2C)OC1(C)C [NOVOBIOCIN] | 4 (≈ 6.53 µM) | 4 (≈ 6.53 µM) | 16 (≈ 26.1 µM) | 4 (≈ 6.53 µM) | 4 (≈ 6.53 µM) | 4 (≈ 6.53 µM) | 2 (≈ 3.26 µM) | 2 (≈ 3.26 µM) | 2 (≈ 3.26 µM) | 4 (≈ 6.53 µM) | 4 (≈ 6.53 µM) | 8 (≈ 13.1 µM) | 4 (≈ 6.53 µM) | 4 (≈ 6.53 µM) | 8 (≈ 13.1 µM) | 2 (≈ 3.26 µM) | 2 (≈ 3.26 µM) | inactive | Active | 2 (≈ 3.26 µM)
5 | C[C@H]1[C@H](NC(=O)/C(=N\OC(C)(C)C(=O)O)c2csc(N)n2)C(=O)N1S(=O)(=O)O [AZTREONAM] | 0.063 (≈ 0.145 µM) | 0.063 (≈ 0.145 µM) | 0.25 (≈ 0.574 µM) | 0.063 (≈ 0.145 µM) | 0.063 (≈ 0.145 µM) | 0.063 (≈ 0.145 µM) | 0.063 (≈ 0.145 µM) | 0.063 (≈ 0.145 µM) | 0.063 (≈ 0.145 µM) | 0.063 (≈ 0.145 µM) | 0.063 (≈ 0.145 µM) | 0.063 (≈ 0.145 µM) | 0.063 (≈ 0.145 µM) | 0.063 (≈ 0.145 µM) | 0.25 (≈ 0.574 µM) | 0.063 (≈ 0.145 µM) | 0.063 (≈ 0.145 µM) | inactive | Active | 0.063 (≈ 0.145 µM)
6 | Cn1nnnc1SCC1=C(C(=O)O)N2C(=O)[C@@H](NC(=O)[C@H](O)c3ccccc3)[C@H]2SC1 [CEFAMANDOLE] | 0.063 (≈ 0.136 µM) | 0.063 (≈ 0.136 µM) | 0.25 (≈ 0.541 µM) | 0.063 (≈ 0.136 µM) | 0.063 (≈ 0.136 µM) | 0.063 (≈ 0.136 µM) | 0.063 (≈ 0.136 µM) | 0.063 (≈ 0.136 µM) | 0.063 (≈ 0.136 µM) | 0.063 (≈ 0.136 µM) | 0.063 (≈ 0.136 µM) | 0.13 (≈ 0.281 µM) | 0.063 (≈ 0.136 µM) | 0.063 (≈ 0.136 µM) | 0.13 (≈ 0.281 µM) | 0.063 (≈ 0.136 µM) | 0.063 (≈ 0.136 µM) | inactive | Active | 0.063 (≈ 0.136 µM)
7 | CCOc1ccc2ccccc2c1C(=O)N[C@@H]1C(=O)N2[C@@H]1SC(C)(C)[C@@H]2C(=O)O [NAFCILLIN] | 2 (≈ 4.83 µM) | 2 (≈ 4.83 µM) | 16 (≈ 38.6 µM) | 1 (≈ 2.41 µM) | 1 (≈ 2.41 µM) | 1 (≈ 2.41 µM) | 1 (≈ 2.41 µM) | 1 (≈ 2.41 µM) | 1 (≈ 2.41 µM) | 1 (≈ 2.41 µM) | 1 (≈ 2.41 µM) | 4 (≈ 9.65 µM) | 1 (≈ 2.41 µM) | 1 (≈ 2.41 µM) | 4 (≈ 9.65 µM) | 1 (≈ 2.41 µM) | 1 (≈ 2.41 µM) | inactive | Active | 1 (≈ 2.41 µM)
